Shown is part of a subset that was picked to be rich in hits.
T cruzi HTS = inhibitors of intracellular Trypanosoma cruzi; 22,000 compounds, 4.9% hits; activity score (inhibition), % at 5.01 µM; intracellular Trypanosoma cruzi in host cells, plate reader; AID 651903; in the data active = activity score above about 55%;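 also: parasites and compound incubated about four days before reading; 0% = median of neutral control wells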
A1 apoptosis 2 = A1 inhibition read as caspase activation; caspase activation, % (no concentration beside the values); 24,000 tested, under 10 active; AID 2465; MEF A1-2A-BIM cells, caspase-Glo luminescence, 3 h; percent of clofoctol response, DMSO zero; in the data active = caspase activation above about 5.9%
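Evaluation: Caspase-3/7 activity from luminescence increase | Assay system: A1-2A-BIM mouse embryonic fibroblasts | Quantity: 2500 MEF cells/well | Medium: RPMI-1640 plus 10% FBS | Detection: Caspase-Glo 3/7 luminescence, 1 h at room temperature | Dosing: 50 nL compound per well, pinned | Timing: Cells settled overnight, compound exposure 3 h at 37 °C, 5% CO2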
INS-1E ATP HTS = rescue of cytokine-induced death in INS-1E beta cells. INS-1E cytokine-induced death, ATP luminescence, 48 h; normalised: neutral wells 0, positive control 100. protection from cytokine-induced ATP loss, % at 10 µM. 20,000 compounds, 0.1% hits;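 active = mean replicate protection from cytokine-induced ATP loss at least 50% and at least 75% of replicates each reaching 50%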
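Test system: INS-1E rat cells | Quantity: 8000 cells per well | Medium: Phenol-red-free RPMI with 5% fetal bovine serum | Reagent: Cytokine cocktail of IFN-γ, TNF-α and IL-1β | Doses: One compound concentration, pin transfer | Timing: 48 h co-treatment, 10 min post-lysis read | Technique: Luminescent ATP assay (CellTiter-Glo)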
Starred values were filed as active, the others as inactive; nt = no result shown.

SMILES	T cruzi HTS	A1 apoptosis 2	INS-1E ATP HTS
Cc1noc(C)c1S(=O)(=O)Nc1ccc2c(c1)CC(=O)N([C@@H](C)CO)C[C@H](C)[C@H](CN(C)Cc1ccc(C(F)(F)F)cc1)O2	41	nt	2
C[C@H](CO)N1C[C@H](C)[C@H](CN(C)C(=O)Nc2ccccc2)Oc2ncc(C#Cc3ccccc3)cc2C1=O	-5	-1	nt
CC1(C)COC(CCC/C=N/NC(=O)c2cccc(C(=O)NO)c2)OC1	-12	1	0
C[C@@H]1CN([C@@H](C)CO)C(=O)c2cccc(NC(=O)c3nc4ccccc4s3)c2O[C@H]1CN(C)CC1CC1	-20	0	-20
O=C(CCCCCCC(=O)Nc1ccccc1O)N/N=C/c1ccc(OCCO)cc1	-3	0	-13
C[C@H]1CN([C@@H](C)CO)C(=O)Cc2cc(NC(=O)CCC(F)(F)F)ccc2O[C@@H]1CN(C)Cc1ccc(C(F)(F)F)cc1	64*	nt	-1
COc1ccc([Si](C)(C)[C@@H]2[C@@H](CCO)O[C@]3(C(=O)N(Cc4ccc(N5CCC5=O)cc4)c4ccccc43)[C@H]2C)cc1	nt	-1	nt
C[C@H](CO)N1C[C@H](C)[C@@H](CN(C)Cc2ccccc2)Oc2c(NS(C)(=O)=O)cccc2C1=O	59*	0	2
C[C@@H]1CCCCO[C@@H](CN(C)Cc2ccc(Cl)c(Cl)c2)[C@@H](C)CN([C@H](C)CO)C(=O)c2cc(NC(=O)Cc3ccccc3)ccc2O1	64*	0	-45
Cc1ccc(S(=O)(=O)Nc2ccc3c(c2)CC(=O)N([C@H](C)CO)C[C@H](C)[C@@H](CN(C)Cc2ccc(C(=O)Nc4ccccc4N)cc2)O3)cc1	nt	-1	nt
CC(C)=CCC[C@H](C)C/C=N/NC(=O)c1cccc(C(=O)NO)c1	-8	2	3
C[C@@H]1CN([C@@H](C)CO)C(=O)c2cccc(NC(=O)c3ccncc3)c2O[C@H]1CN(C)C(=O)Nc1cccc2ccccc12	9	0	12
C[C@H](CO)N1C[C@H](C)[C@H](CN(C)Cc2ccc(Cl)c(Cl)c2)Oc2ccc(NS(=O)(=O)c3ccc(F)cc3)cc2C1=O	8	-1	-9
C[C@H]1CN([C@@H](C)CO)C(=O)c2cccc(NC(=O)Nc3ccc(C(F)(F)F)cc3)c2O[C@H]1CN(C)C(=O)Nc1ccccc1	13	0	-84
C[C@H](CO)N1C[C@H](C)[C@@H](CN(C)Cc2ccc(Cl)c(Cl)c2)Oc2ccc(NS(=O)(=O)c3ccc(Cl)cc3)cc2C1=O	64*	nt	-6
C[C@@H]1CN([C@@H](C)CO)C(=O)Cc2cc(NC(=O)Nc3ccc(F)cc3)ccc2O[C@@H]1CN(C)Cc1ccc(Cl)c(Cl)c1	67*	0	1
COc1ccc(CN(C)C[C@@H]2Oc3ccc(NS(=O)(=O)c4c(C)noc4C)cc3C(=O)N([C@@H](C)CO)C[C@H]2C)cc1	11	nt	-8
COc1ccc(S(=O)(=O)N(C)C[C@H]2Oc3ccc(NC(=O)Nc4ccc(C(F)(F)F)cc4)cc3CC(=O)N([C@@H](C)CO)C[C@H]2C)cc1	65*	0	-12
C[C@@H]1CN([C@H](C)CO)C(=O)Cc2cc(NC(=O)Nc3ccccc3)ccc2O[C@H]1CN(C)Cc1ccc2c(c1)OCO2	-9	-1	-6
O=C1O[C@@H](c2ccccc2)[C@@H](c2ccccc2)N2[C@@H](c3ccccc3OCCO)[C@]3(C(=O)Nc4ccc(C#CCCO)cc43)[C@@H](C(=O)NC[C@H](O)c3ccccc3)[C@H]12	nt	0	nt
O=C(NO)c1ccc(C(=O)N/N=C/c2cccc(O)c2)cc1	1	-1	3
O=C(O)c1ccc(/C=N/NC(=O)c2ccc(C(=O)NO)cc2)cc1	9	1	-6
O=C(NO)c1cccc(C(=O)N/N=C/c2ccc3c(c2)OCCO3)c1	-14	nt	0
C[C@H](CO)N1C[C@H](C)[C@@H](CN(C)Cc2ccc(-c3ccccc3)cc2)Oc2c(NC(=O)c3ccncc3)cccc2C1=O	57*	nt	-28
COC(=O)CCCCCCC(=O)N/N=C/c1ccc2c(c1)Cc1ccccc1-2	26	0	-2
COc1ccc([C@H]2C[C@H]3C(Br)=CC2C(=O)[C@]32CO2)cc1	nt	0	nt
C[C@@H]1CN([C@@H](C)CO)C(=O)Cc2cc(NS(=O)(=O)c3ccc(Cl)cc3)ccc2O[C@H]1CN(C)Cc1ccc(Cl)c(Cl)c1	nt	-1	nt
C[C@H](CO)N1C[C@H](C)[C@H](CN(C)Cc2ccc3c(c2)OCO3)Oc2c(NC(=O)c3ccncc3)cccc2C1=O	64*	2	-1
C[C@H]1CN([C@@H](C)CO)C(=O)Cc2cc(NC(=O)Cc3ccccc3)ccc2O[C@H]1CN(C)Cc1ccc(C(F)(F)F)cc1	69*	-1	13

Compound activity: PubChem BioAssay, Broad Institute
